1 compound from ChEMBL document CHEMBL1159071, “Discovery of 4-(5-methyloxazolo[4,5-b]pyridin-2-yl)-1,4-diazabicyclo[3.2.2]nonane (CP-810,123), a novel alpha 7 nicotinic acetylcholine receptor agonist for the treatment of cognitive disorders in schizophrenia: synthesis, SAR development, and in vivo efficacy in cognition models” (J Med Chem, 2010) can be followed below.

Active and inactive are the calls of the source. The calls are words filed in the database; no cut-off is given here. Some results are limits rather than exact numbers.

For series [1], the system named is Plasma. In words: Fraction unbound in rat plasma. Type of series: ADME, cell-free.
The target in series [2] is T1, 5-hydroxytryptamine receptor 3A (Homo sapiens, UniProt P46098).
T1 sequence (P46098 whole entry): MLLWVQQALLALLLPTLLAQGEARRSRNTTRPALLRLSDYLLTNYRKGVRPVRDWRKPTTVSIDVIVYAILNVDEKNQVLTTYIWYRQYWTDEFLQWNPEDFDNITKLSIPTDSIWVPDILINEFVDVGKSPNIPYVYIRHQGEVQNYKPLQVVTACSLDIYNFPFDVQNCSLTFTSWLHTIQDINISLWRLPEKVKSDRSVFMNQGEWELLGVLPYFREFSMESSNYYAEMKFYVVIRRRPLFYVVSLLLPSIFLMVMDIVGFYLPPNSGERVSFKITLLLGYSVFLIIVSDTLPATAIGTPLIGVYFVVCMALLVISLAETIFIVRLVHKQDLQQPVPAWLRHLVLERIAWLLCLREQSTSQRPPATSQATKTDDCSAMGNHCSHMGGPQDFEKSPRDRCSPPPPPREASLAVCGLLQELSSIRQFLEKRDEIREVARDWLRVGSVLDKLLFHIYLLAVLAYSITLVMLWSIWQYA
The series is described as follows: […] at human 5HT3 receptor expressed in human skin epithelial cells assessed as stimulation of calcium flux by FLIPR assay. Type of series: functional, cell-based, Epithelial cell. The method in brief: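 Human 5-HT3A stably in human skin epithelial cells, plated 15 000 cells/well 2 days ahead; loaded 1 h at 37 °C with Fluo-4 (8 μM final), washed into HBSS with 20 mM Tris-HEPES, 1 μM atropine, 4 mM Ca2+, pH 7.4. Compound added 2 min, then 5-HT challenge (250 nM final) 2 min; FLIPR calcium read.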
On the technique in general: Calcium flux is commonly read through the fluorescence of an indicator in the cells.

In series [3] the target is Neuronal acetylcholine receptor subunit alpha-7 (Rattus norvegicus) (UniProt Q05941). In words: Ex vivo receptor binding at alpha7 nicotinic acetylcholine receptor in rat hippocampal brain after 30 mins by [125I]alpha-bungarotoxin binding assay. Type of series: tissue-based. The following applies: Hippocampus. The method in brief: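 Rats dosed sc with compound or vehicle, 3 per dose group; hippocampus taken 30 min later and homogenized in HEPES buffer pH 7.5. Homogenate incubated 2 h at 37 °C with 0.4 nM [125I]α-bungarotoxin. Nonspecific binding with 1 μM methyllycaconitine; filtration onto GF/B. Occupancy-versus-dose ED50 derived.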

The target of series [4] is Neuronal acetylcholine receptor; alpha3/beta4 (Homo sapiens, UniProt P30926+P32297). In words: Displacement of [3H]epibatidine from alpha3beta4 nAChR expressed in IMR32 cells. Type of series: cell-based, IMR-32. Put shortly: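 Alpha3β4 binding in IMR32 cells with [3H]epibatidine radioligand. Six-point concentration-response curve run in triplicate and averaged.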
In general terms: Displacement assays read how much labelled ligand stays bound in the presence of the test substance.

Series [5] concerns Rattus norvegicus. The series is described as follows: Cognitive enhancement in sc dosed Sprague-Dawley rat assessed as reversal of amphetamine-induced auditory sensory gating deficits. Type of series: functional. Particulars: read-out: MED. Put shortly: (§1)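 Male Sprague-Dawley rats (250-300 g) under chloral hydrate (400 mg/kg ip), femoral vein cannulated. CA3 hippocampal field potential recorded; auditory-evoked responses averaged over 50 stimulus pairs at 10 s interstimulus interval. Gating disrupted by d-amphetamine 1 mg/kg iv; compound sc. Read-out is reversal of the amphetamine deficit; PBS vehicle; two-tailed paired t-test.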

Series [6] can be described thus: Oral bioavailability in rat. The following applies: in vivo. Type of series: ADME, organism-based.
Series [7] deals with Muscarinic acetylcholine receptor M3 (Homo sapiens, UniProt P20309). The series is described as follows: Inhibition of muscarinic M3 receptor.
The target of series [8] is Neuronal acetylcholine receptor; alpha4/beta2 (Rattus norvegicus, UniProt P09483+P12390). The series is described as follows: Displacement of [3H]nicotine from alpha4beta2 nAChR in rat brain homogenate. Type of series: tissue-based. The method in brief: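 Rat brain homogenate membranes; [3H]nicotine used as radioligand. Ki taken as the average of a six-point dose-response curve run in triplicate.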

The nature of series [9]: Aqueous solubility of the compound. Type of series: physicochemical. The following applies: buffer.
The test system of series [10] is Rattus norvegicus. In words: Cognitive enhancement in Sprague-Dawley rat assessed as reversal of amphetamine-induced auditory sensory gating deficit at 0.1 mg/kg, sc. Type of series: functional, organism-based. Set-up: dose 0.1 mg/kg. The method in brief: as §1
Series [11] deals with Rattus norvegicus. The series is described as follows: Cognitive enhancement in Sprague-Dawley rat assessed as reversal of amphetamine-induced auditory sensory gating deficit at 0.3 mg/kg, sc. Type of series: functional, organism-based. Set-up: dose 0.3 mg/kg. Put shortly: as §1
Series [12] concerns the target Neuronal acetylcholine receptor subunit alpha-7 (Homo sapiens, UniProt P36544). The series is described as follows: Displacement of [125I]BTX from human alpha7 nicotinic acetylcholine receptor expressed in IMR32 cells. Type of series: cell-based, IMR-32. The method in brief: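 Human α7 nAChR in IMR-32 cells, [125I]BTX radioligand. Six-point concentration-response curve, run in triplicate and averaged.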

The target of series [13] is T2, Muscarinic acetylcholine receptor M1 (Homo sapiens, UniProt P11229).
T2 sequence (P11229 whole entry): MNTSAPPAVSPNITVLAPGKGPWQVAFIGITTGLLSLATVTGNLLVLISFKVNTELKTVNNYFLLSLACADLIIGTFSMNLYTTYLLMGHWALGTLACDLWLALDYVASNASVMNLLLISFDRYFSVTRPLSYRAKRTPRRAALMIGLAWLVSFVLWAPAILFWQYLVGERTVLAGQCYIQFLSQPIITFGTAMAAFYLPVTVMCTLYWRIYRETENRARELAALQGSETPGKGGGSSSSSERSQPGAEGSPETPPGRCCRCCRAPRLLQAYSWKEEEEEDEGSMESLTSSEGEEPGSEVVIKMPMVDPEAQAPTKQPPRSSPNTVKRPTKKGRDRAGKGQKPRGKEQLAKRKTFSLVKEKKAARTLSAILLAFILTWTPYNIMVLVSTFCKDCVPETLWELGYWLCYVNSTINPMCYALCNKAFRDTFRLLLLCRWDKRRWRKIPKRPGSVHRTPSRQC
In words: Inhibition of muscarinic M1 receptor.

The test system of series [14] is Rattus norvegicus. In words: Cognitive enhancement in Sprague-Dawley rat assessed as augmentation of amphetamine-induced hippocampal theta oscillation at 1 mg/kg, sc. Type of series: functional, organism-based. Set-up: dose 1 mg/kg. Particulars: Hippocampus.
The test system of series [15] is Rattus norvegicus. In words: Free plasma concentration in Sprague-Dawley rat auditory sensory gating deficit model at 0.3 mg/kg, sc after 40 mins. Type of series: functional. The following applies: route subcutaneous. Put shortly:
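Rats given 0.3 mg/kg sc; free plasma concentration measured about 40 min after dosing.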

Series [16] concerns Rattus norvegicus. In words: Cognitive enhancement in Sprague-Dawley rat assessed as reversal of amphetamine-induced auditory sensory gating deficit at 1 mg/kg, sc. Type of series: functional, organism-based. Set-up: dose 1 mg/kg. Put shortly:
as §1

For orientation: IC50 means the point on the concentration scale where inhibition reaches its midpoint. In general, ED50 refers to the midpoint of the dose-response relation. High values mean a need for a large dose, low ones an effect at a small dose. As usually defined, the Ki is a dissociation constant, usually derived from enzyme kinetics or from competition with a known ligand. For orientation: bioavailability means dose-corrected exposure relative to a reference, in per cent. A higher bioavailability goes with good availability. What is called solubility is how much of the substance goes into solution per volume. The low end stands for a poorly soluble substance, the high end for a readily soluble substance.

Sequence of Neuronal acetylcholine receptor; alpha4/beta2 (P09483 whole entry): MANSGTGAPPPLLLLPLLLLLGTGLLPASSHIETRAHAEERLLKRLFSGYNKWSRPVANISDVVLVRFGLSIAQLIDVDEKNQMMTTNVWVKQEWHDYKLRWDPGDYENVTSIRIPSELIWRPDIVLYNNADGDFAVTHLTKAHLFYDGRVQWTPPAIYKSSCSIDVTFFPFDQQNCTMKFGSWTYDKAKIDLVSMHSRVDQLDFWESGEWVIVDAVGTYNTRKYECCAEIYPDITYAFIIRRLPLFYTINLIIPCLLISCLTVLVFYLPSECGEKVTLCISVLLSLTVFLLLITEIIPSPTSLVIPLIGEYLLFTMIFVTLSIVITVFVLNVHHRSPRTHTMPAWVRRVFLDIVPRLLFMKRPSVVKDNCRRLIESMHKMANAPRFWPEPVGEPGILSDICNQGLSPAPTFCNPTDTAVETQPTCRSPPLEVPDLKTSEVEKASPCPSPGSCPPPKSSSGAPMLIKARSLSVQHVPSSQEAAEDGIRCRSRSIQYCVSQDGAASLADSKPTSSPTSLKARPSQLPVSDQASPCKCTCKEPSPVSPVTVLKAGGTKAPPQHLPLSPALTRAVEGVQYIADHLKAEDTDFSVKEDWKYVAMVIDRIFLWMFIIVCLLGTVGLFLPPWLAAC
Sequence of Neuronal acetylcholine receptor; alpha4/beta2 (P12390 whole entry): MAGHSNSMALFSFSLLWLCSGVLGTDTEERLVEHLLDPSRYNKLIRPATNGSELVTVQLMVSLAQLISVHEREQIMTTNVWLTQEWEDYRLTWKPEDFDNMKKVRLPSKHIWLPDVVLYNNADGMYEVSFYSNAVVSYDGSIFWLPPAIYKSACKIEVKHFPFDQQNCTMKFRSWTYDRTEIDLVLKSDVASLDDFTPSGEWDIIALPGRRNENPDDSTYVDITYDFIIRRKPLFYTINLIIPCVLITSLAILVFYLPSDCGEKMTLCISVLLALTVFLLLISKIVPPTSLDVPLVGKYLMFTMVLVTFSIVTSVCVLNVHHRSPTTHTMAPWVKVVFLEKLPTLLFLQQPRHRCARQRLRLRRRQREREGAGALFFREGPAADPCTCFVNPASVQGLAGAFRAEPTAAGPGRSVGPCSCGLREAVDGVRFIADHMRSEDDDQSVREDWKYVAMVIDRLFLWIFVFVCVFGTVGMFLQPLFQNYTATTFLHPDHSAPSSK
Sequence of Neuronal acetylcholine receptor; alpha3/beta4 (P30926 whole entry): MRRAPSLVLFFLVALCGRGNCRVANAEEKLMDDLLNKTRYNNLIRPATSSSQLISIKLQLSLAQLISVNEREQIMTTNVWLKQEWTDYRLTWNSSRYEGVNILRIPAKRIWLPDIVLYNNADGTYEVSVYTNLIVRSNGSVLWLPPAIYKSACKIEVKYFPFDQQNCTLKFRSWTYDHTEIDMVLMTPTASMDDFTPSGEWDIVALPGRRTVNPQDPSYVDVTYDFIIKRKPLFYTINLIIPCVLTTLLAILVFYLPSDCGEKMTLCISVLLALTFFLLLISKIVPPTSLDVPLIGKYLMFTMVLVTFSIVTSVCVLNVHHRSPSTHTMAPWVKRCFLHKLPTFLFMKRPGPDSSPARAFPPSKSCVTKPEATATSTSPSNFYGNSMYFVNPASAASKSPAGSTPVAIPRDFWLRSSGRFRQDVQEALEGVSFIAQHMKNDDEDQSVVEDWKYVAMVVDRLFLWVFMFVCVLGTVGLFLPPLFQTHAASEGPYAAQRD
Sequence of Neuronal acetylcholine receptor; alpha3/beta4 (P32297 whole entry): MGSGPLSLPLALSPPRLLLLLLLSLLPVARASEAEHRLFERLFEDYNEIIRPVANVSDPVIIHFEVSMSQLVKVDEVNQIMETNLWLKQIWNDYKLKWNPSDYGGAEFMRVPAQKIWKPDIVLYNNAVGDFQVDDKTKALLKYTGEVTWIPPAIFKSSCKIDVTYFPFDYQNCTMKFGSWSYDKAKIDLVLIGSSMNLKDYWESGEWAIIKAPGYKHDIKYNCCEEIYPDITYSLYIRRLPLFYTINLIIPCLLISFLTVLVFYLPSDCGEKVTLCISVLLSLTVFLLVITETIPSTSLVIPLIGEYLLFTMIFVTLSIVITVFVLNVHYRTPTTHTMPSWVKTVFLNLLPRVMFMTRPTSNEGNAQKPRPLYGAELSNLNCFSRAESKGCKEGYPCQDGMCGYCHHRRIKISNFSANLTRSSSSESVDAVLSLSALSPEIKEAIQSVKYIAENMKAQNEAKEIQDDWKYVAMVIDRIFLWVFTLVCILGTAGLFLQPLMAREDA
Sequence of Muscarinic acetylcholine receptor M3 (P20309 whole entry): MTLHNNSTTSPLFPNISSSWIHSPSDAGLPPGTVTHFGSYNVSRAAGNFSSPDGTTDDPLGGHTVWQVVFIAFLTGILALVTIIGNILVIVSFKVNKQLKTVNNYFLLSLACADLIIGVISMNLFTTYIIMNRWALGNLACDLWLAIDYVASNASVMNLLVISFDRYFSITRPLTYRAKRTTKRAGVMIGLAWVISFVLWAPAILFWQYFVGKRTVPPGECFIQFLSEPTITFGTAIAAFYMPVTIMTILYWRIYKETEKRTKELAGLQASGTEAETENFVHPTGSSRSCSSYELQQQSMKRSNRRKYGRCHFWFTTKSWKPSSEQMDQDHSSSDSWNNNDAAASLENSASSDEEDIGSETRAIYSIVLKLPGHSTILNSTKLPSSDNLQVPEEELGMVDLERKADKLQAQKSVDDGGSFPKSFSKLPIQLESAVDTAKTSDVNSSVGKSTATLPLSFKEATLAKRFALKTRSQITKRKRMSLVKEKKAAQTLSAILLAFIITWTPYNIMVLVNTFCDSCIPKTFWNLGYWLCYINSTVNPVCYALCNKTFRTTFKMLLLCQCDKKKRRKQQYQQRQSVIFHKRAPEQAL
Sequence of Neuronal acetylcholine receptor subunit alpha-7 (P36544 whole entry): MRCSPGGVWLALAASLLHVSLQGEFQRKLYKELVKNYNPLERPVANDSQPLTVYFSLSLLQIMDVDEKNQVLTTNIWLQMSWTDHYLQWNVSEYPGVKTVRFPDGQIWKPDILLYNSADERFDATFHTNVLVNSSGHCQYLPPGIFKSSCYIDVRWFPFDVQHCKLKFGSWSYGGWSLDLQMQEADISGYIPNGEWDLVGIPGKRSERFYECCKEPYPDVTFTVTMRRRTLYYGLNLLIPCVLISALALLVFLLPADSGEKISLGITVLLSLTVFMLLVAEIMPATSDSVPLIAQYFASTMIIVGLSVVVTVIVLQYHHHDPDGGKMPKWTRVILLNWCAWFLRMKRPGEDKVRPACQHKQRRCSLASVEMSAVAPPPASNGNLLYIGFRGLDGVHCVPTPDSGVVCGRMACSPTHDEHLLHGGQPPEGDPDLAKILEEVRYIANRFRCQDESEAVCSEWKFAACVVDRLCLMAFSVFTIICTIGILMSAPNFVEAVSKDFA
Sequence of Neuronal acetylcholine receptor subunit alpha-7 (Rattus norvegicus) (Q05941 whole entry): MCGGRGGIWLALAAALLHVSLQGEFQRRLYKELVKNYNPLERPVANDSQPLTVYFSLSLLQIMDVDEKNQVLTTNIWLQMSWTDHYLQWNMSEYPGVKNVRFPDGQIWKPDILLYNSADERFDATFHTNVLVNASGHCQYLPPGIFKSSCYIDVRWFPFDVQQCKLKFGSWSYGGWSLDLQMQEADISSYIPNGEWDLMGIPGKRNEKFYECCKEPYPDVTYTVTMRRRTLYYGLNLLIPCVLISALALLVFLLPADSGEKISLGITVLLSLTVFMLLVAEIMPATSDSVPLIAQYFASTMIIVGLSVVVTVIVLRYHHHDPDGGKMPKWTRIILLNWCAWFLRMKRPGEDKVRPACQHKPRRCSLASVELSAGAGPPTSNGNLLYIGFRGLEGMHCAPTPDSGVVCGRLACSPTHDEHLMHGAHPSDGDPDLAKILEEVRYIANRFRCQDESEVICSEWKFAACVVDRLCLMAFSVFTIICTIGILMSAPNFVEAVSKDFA

`Cc1ccc2oc(N3CCN4CCC3CC4)nc2n1` gave a Fu in series [1] of 0.78%. The IC50 in series [2] was 0.005 µM. In series [3], the ED50 was determined as 0.34 mg/kg. Also, the Ki is 5.37 µM in [4]; 8.3 µM in series [7]; 1.35 µM in [8]; 0.0164 µM in series [12]; 14 µM in [13]. Moreover, the minimal effective dose in series [5] was 0.3 mg/kg. Moreover, the bioavailability in series [6] was found to be 73%. Moreover, the solubility in series [9] is over 2400 µg/mL. Besides, the outcome in series [10], in series [11], in [14] and in series [16] was Active. Moreover, the “Cp(f)” value in series [15] turned out to be 326 nM.
